The target of experiment [1] is T1, Proteasome component C5 (Homo sapiens) (UniProt P20618).
T1 sequence (whole entry): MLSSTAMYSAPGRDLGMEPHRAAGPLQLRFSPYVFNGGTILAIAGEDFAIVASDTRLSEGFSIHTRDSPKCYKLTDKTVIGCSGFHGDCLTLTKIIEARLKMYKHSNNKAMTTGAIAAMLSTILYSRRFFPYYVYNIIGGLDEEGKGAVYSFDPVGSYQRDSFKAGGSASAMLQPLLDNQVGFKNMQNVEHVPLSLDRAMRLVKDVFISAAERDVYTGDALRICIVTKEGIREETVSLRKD
Nature of the experiment: Binding affinity to 20S proteasome beta-1 subunit in human erythrocyte at 1 uM by Western blotting analysis. In a few lines: (§1)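 Purified human erythrocyte 20S core particle solution incubated with 1.0 µM dansyl-KF33955 for various times, then diluted directly in 2× denaturing buffer (urea/thiourea/CHAPS/Triton, pH 8.8). Proteins resolved by SDS-PAGE and transferred to PVDF. Labeled β subunits detected by immunoblot with anti-dansyl monoclonal antibody and ECL.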
Background: A western blot detects proteins with antibodies after separation by electrophoresis.

Experiment [2] deals with Proteasome Macropain subunit (Homo sapiens) (UniProt P49721). Put plainly: Binding affinity to 20S proteasome beta2 subunit in intact human HeLa cells at 1 uM by Western blotting analysis. The class given is cell-based. The conditions noted are these: TDE = time-dependent effect. In a few lines:
(§2)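 Intact HeLa cells (RPMI 1640, 10% FCS) incubated with 1.0 µM dansyl-KF33955 at 37 °C in serum-free medium for varying times. Cells were pelleted, put in urea/thiourea denaturing buffer at 4 °C and sonicated. Lysates were run on SDS-PAGE and blotted to PVDF. Labeled β subunits were detected with anti-dansyl monoclonal antibody and ECL.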

Experiment [3] addresses T2, Proteasome Macropain subunit MB1 (Homo sapiens) (UniProt P28074).
T2 sequence (whole entry): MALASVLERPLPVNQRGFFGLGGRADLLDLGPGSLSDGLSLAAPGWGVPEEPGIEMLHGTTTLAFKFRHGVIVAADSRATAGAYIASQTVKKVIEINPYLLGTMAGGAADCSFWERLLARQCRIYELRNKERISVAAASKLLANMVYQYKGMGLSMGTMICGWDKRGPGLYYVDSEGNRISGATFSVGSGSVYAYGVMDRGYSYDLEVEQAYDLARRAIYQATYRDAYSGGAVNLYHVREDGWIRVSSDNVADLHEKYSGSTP
Nature of the experiment: Binding affinity to 20S proteasome beta5 subunit in human erythrocyte at 1 uM after 1 hr by Western blotting analysis. In a few lines:
as §1

Experiment [4] concerns the target Proteasome Macropain subunit (Homo sapiens) (UniProt P49721). Put plainly: Binding affinity to 20S proteasome beta2 subunit in human erythrocyte at 1 uM after 1 hr by Western blotting analysis. In a few lines:
as §1

Experiment [5] concerns the target Proteasome subunit beta type-5 (Homo sapiens) (UniProt P28074). Nature of the experiment: Binding affinity to 20S proteasome beta5 subunit in human erythrocyte at 1 uM after 0.5 hr by Western blotting analysis.
A short description of experiment [6]: Inhibition of PGPH catalytic activity of 20S proteasome in human erythrocytes. In a few lines:
(§3)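 Purified human erythrocyte 20S core particle (100–200 ng) mixed with inhibitors at varied concentrations in 25 mM HEPES pH 7.6, 0.5 mM EDTA, 0.03% SDS; SDS left out for the trypsin-like assay. Started by adding fluorogenic AMC substrate: Suc-LLVY-AMC (chymotrypsin-like), Boc-LRR-AMC (trypsin-like), Z-LLE-AMC (PGPH). Fluorescence read up to 1 h (ex 380, em 460 nm). Activity from slope; IC50 derived.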

Experiment [7] addresses Proteasome Macropain subunit (Homo sapiens) (UniProt P49721). Put plainly: Binding affinity to 20S proteasome beta2 subunit in human erythrocyte at 1 uM after 0.5 hr by Western blotting analysis. The procedure, abridged: as §1
Experiment [8] deals with T2, Proteasome Macropain subunit MB1 (Homo sapiens). Nature of the experiment: Binding affinity to 20S proteasome beta5 subunit in human erythrocyte at 1 uM by Western blotting analysis. The procedure, abridged:
as §1

Experiment [9] addresses T1, Proteasome component C5 (Homo sapiens). Put plainly: Inhibition of MG132 binding to beta-1 subunit of 20S proteasome in human HeLa cells at 1 uM by Western blotting analysis. The class given is cell-based. The procedure, abridged:
(§4)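 Competition in intact HeLa cells. Cells were preincubated 1 h at 37 °C in serum-free medium with various concentrations of MG132, then given 1.0 µM dansyl-KF33955 for another hour. Cells were pelleted, lysed by sonication in urea/thiourea denaturing buffer, and resolved by SDS-PAGE. Remaining β subunit labeling was detected by anti-dansyl immunoblot.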

The nature of experiment [10]: Inhibition of chymotrypsin-like activity of 20S proteasome in human erythrocytes. In a few lines: as §3
Experiment [11] concerns the target T2, Proteasome Macropain subunit MB1 (Homo sapiens). Put plainly: Inhibition of clasto-lactacystin binding to beta5 subunit of 20S proteasome in human HeLa cells at 1 uM by Western blotting analysis. The class given is cell-based.
For experiment [12], the target named is T1, Proteasome component C5 (Homo sapiens). Nature of the experiment: Binding affinity to 26S proteasome beta-1 subunit in human HeLa cell extract at 1 uM by Western blotting analysis. The class given is cell-free. In a few lines: (§5)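 26S proteasome extract from HeLa cells at 50–80% confluency. Cells were washed in ice-cold PBS and resuspended in pH 7.5 Tris buffer with sucrose, MgCl2, EDTA, DTT and 1 mM ATP. They were permeabilized with 0.025% digitonin for 5 min on ice, and the cytosol was recovered at 15,000g. The extract was labeled with 1.0 µM dansyl-KF33955 for various times, diluted in 2× denaturing buffer, resolved by SDS-PAGE and immunoblotted with anti-dansyl antibody.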

Experiment [13] has as its target T2, Proteasome Macropain subunit MB1 (Homo sapiens). Put plainly: Binding affinity to 20S proteasome beta5 subunit in human HeLa cell extract at 1 uM by Western blotting analysis. The class given is cell-free. The procedure, abridged: as §5
Experiment [14] has the same target. Put plainly: Inhibition of MG132 binding to beta5 subunit of 20S proteasome in human HeLa cells at 1 uM by Western blotting analysis. The class given is cell-based. The procedure, abridged:
as §4

For a further experiment, the system named is HeLa. Put plainly: Growth inhibition of human HeLa cells after 48 hrs by MTT assay. The class given is functional, cell-based. In a few lines:
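HeLa cells grown in RPMI 1640 with 10% heat-inactivated fetal calf serum plus penicillin/streptomycin under 5% CO2. Inhibitors added at various concentrations for 48 h. Viability by MTT, absorbance at 570 nm. IC50 taken from growth inhibition.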
In general terms: Tetrazolium dyes change colour on reduction, which living cells bring about.

Experiment [15] addresses T2, Proteasome Macropain subunit MB1 (Homo sapiens). Nature of the experiment: Binding affinity to 20S proteasome beta5 subunit in intact human HeLa cells at 1 uM by Western blotting analysis. The class given is cell-based. The following applies: TDE = time-dependent effect. The procedure, abridged:
as §2

For experiment [16], the target named is Proteasome Macropain subunit (Homo sapiens) (UniProt P49721). Put plainly: Inhibition of clasto-lactacystin binding to beta2 subunit of 20S proteasome in human HeLa cells at 1 uM by Western blotting analysis. The class given is cell-based.
Experiment [17] has as its target T1, Proteasome component C5 (Homo sapiens). Nature of the experiment: Binding affinity to 20S proteasome beta-1 subunit in intact human HeLa cells at 1 uM by Western blotting analysis. The class given is cell-based. The conditions noted are these: TDE = time-dependent effect. The procedure, abridged: as §2
Experiment [18] is described as follows: Inhibition of trypsin-like activity of 20S proteasome in human erythrocytes. The procedure, abridged:
as §3

The target of experiment [19] is Proteasome Macropain subunit (Homo sapiens) (UniProt P49721). Put plainly: Binding affinity to 20S proteasome beta2 subunit in human erythrocyte at 1 uM by Western blotting analysis. In a few lines:
as §1

For experiment [20] the target is unchanged. Nature of the experiment: Binding affinity to 20S proteasome beta2 subunit in human HeLa cell extract at 1 uM by Western blotting analysis. The class given is cell-free. The procedure, abridged:
as §5

Experiment [21] has as its target T1, Proteasome component C5 (Homo sapiens). Put plainly: Binding affinity to 20S proteasome beta-1 subunit in human erythrocyte at 1 uM after 0.5 hr by Western blotting analysis. The procedure, abridged:
as §1

Experiment [22] has the same target. Nature of the experiment: Binding affinity to 20S proteasome beta-1 subunit in human erythrocyte at 1 uM after 1 hr by Western blotting analysis. In a few lines:
as §1

pIC50: −log10 of the molar value. The source made the active and inactive calls. The calls are words filed in the database; no cut-off is given here. Residues, ends and D or L forms follow the SMILES beside them. *: point of attachment. Cbz = O=C(OCc1ccccc1)*

Our source for the Activity and IC50 values is ChEMBL document CHEMBL1152217, “Affinity labeling of the proteasome by a belactosin A derived inhibitor” (Bioorg Med Chem Lett, 2008).

By pIC50 is commonly meant −log10 of the IC50, conventionally taken in molar units. Read a high pIC50 as a small IC50.

Chain of Proteasome Macropain subunit (Homo sapiens) (P49721 whole entry): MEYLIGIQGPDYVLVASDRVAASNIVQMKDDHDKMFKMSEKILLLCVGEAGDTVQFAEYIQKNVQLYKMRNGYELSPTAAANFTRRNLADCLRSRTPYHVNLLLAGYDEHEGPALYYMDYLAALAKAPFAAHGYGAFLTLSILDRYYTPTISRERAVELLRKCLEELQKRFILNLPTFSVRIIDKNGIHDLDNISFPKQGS

Regarding `CC[C@H](C)[C@@H]1C(=O)O[C@H]1C(=O)N[C@H]1C[C@H]1C[C@H](NC(=O)[C@H](C)NC(=O)CCCCCNS(=O)(=O)c1cccc2c(N(C)C)cccc12)C(=O)OCc1ccccc1`, the result in experiment [1], in [3], in experiment [4], in [5], in [7] and in experiment [8] was Active. Further, the result in experiment [9], in experiment [11], in [12], in experiment [13], in experiment [14] and in experiment [16] was Active. For the same molecule, the outcome in [19], in experiment [20], in experiment [21] and in experiment [22] was Active. In addition, the Activity result in experiment [2], in experiment [15] and in experiment [17] was “tde” each time. Besides, the pIC50 in experiment [6] is 6.82; in [10], 7.54; with HeLa, 5.01; in experiment [18] it was 5.68.
For the molecule `CC(C)C[C@@H](C=O)NC(=O)[C@H](CC(C)C)NC(=O)[C@H](CC(C)C)NC(=O)OCc1ccccc1` [MG-132] (Cbz-Leu-Leu-Leu-aldehyde), the pIC50 in experiment [6] was 6.92; in [10], 7.96; in experiment [18], 5.68. The result in [9] and in [14] was Active.
Take `CC(C)[C@H](O)[C@]12NC(=O)[C@H](C)[C@@H]1OC2=O`: the negative logarithm of the IC50 (pIC50) in experiment [6] was 5.08; in experiment [10], 7.54; in [18], 6.16. In addition, the result in [11] and in experiment [16] was Active.
As for `CC[C@H](C)[C@@H]1C(=O)O[C@H]1C(=O)N[C@H]1C[C@H]1C[C@H](NC(=O)[C@H](C)N)C(=O)O` [BELACTOSIN A], the pIC50 is 4.85 in [6], 6.09 in experiment [10], 4.43 in the experiment with HeLa and 5.31 in [18].
Regarding `CC[C@H](C)[C@@H]1C(=O)O[C@H]1C(=O)N[C@H]1C[C@H]1C[C@H](NC(=O)[C@H](C)N)C(=O)OCc1ccccc1`, the negative-log IC50 (pIC50) is 5.43 in experiment [6], 6.47 in experiment [10], 6.30 in the experiment with HeLa and 6.35 in [18].
